Measured values of several laboratories.
Each line is one published result; the experiments were not run side by side. ≈ marks a conversion by molar mass, not a printed value.

Structure (SMILES) | organism | test | test system | setting | quantity | value
N#Cc1ccc(/C=C/c2nc3ccccc3c(=O)n2-c2cccc(CC(=O)O)c2)cc1 | Enterococcus faecium | microbial growth, broth dilution | NCTC7171 | – | MIC | > 128 µg/mL
CCn1c(-c2nonc2N)nc2c(C#CC(C)(C)O)nc(OC[C@@H](N)c3ccccc3)cc21 | Trypanosoma brucei | parasite growth | – | – | EC50 | 2510 nM
O=C(O)c1cn(C2CC2)c2cc(N3CCNCC3)c(F)cc2c1=O | Mycobacterium intracellulare | microbial growth, resazurin | ATCC23068 | – | IC50 | 0.4 µg/mL
NS(=O)(=O)c1ccc(NC=C2C(=O)Nc3ccc4ncsc4c32)cc1 | Trypanosoma brucei | parasite growth | – | – | EC50 | 12600 nM
NC(=O)c1cccc(-n2c(/C=C/c3ccc(F)cc3)nc3ccncc3c2=O)c1 | Enterococcus faecium | microbial growth, broth dilution | NCTC7171 | – | MIC | > 128 µg/mL
CS(=O)(=O)CCNCc1ccc(-c2ccc3ncnc(Nc4ccc(OCc5cccc(C(F)(F)F)c5)cc4)c3c2)o1 | Trypanosoma brucei | parasite growth | – | – | EC50 | 2000 nM
O=C(O)c1cn(C2CC2)c2cc(N3CCNCC3)c(F)cc2c1=O | Mycobacterium intracellulare | microbial killing | ATCC23068 | – | MBC | 3 µM (≈ 0.994 µg/mL)
Nc1nonc1-c1nc2cnccc2n1C1CCCCC1 | Trypanosoma brucei | parasite growth | – | – | EC50 | 1260 nM
CCN(Cc1cnc2nc(N)nc(N)c2n1)c1ccc(C(=O)N2CCC(C(=O)OC)CC2)cc1 | Trypanosoma brucei | parasite growth, resazurin | – | 10 µM, 72 h | inhibition | 31%
CNCCc1ccc(Oc2ccc(-c3noc(-c4ccc(O)cc4)n3)cc2)cc1.Cl | Enterococcus faecium | microbial growth, broth dilution | – | 24 h | MIC | 4 µg/mL
CC(=O)NCc1cccc(-n2c(/C=C/c3ccc(C#N)cc3)nc3ccccc3c2=O)c1 | Enterococcus faecium | microbial growth, broth dilution | NCTC7171 | – | MIC | > 128 µg/mL
Cl.NCc1ccc(Oc2ccc(-c3noc(-c4ccc(O)cc4)n3)cc2)cc1 | Enterococcus faecium | microbial growth, broth dilution | – | 24 h | MIC | 4 µg/mL
C[C@@H]1[C@H](O)[C@@H](C)/C=C/C=C/C=C/C=C/C=C/C=C/C=C/[C@H](O[C@@H]2O[C@H](C)[C@@H](O)[C@H](N)[C@@H]2O)C[C@@H]2O[C@](O)(C[C@@H](O)C[C@@H](O)[C@H](O)CC[C@@H](O)C[C@@H](O)CC(=O)O[C@H]1C)C[C@H](O)[C@H]2C(=O)O | Candida albicans | microbial growth | ATCC90028 | – | IC50 | 0.25 µg/mL
CC(=O)OCCCn1c(/C=C/c2ccc(C#N)cc2)nc2ccccc2c1=O | Enterococcus faecium | microbial growth, broth dilution | NCTC7171 | – | MIC | > 128 µg/mL
C=CCCCCCCCCCCCC(O)CC(O)CO (stereo not drawn) | Candida albicans | microbial growth, broth dilution | ATCC90028 | – | IC50 | > 200 µg/mL
NS(=O)(=O)c1ccc(N/N=C2\C(=O)Nc3ccc4ncccc4c32)cc1 | Trypanosoma brucei | parasite growth | – | – | EC50 | 79.4 nM
COc1ccc(-c2nn3ncccc3c2-c2ccnc(Nc3ccc4c(c3)OCCO4)n2)cc1 | Plasmodium berghei | parasite growth, luciferase | human | liver stage | IC50 | 3500 nM
N=C(N)c1ccc(OCCCCCOc2ccc(C(=N)N)cc2)cc1 | Trypanosoma brucei | parasite growth | – | – | EC50 | 5.4 nM
